UPR CHOP act = activators of apoptotic CHOP UPR arm, primary screen, cell-based, CHO-CHOP luciferase reporter, luminescence, uHTS; UPR activation; percent of tunicamycin response over DMSO baseline; activation, % at 10 µM; 330,000 tested, 0.34% active;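 active = at 10 µM dose, activation of 40% or more, normalized to positive control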;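 note: 100% = tunicamycin at 10 µg/mL and 0% = DMSO alone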
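Test system: CHO-CHOP cells, stable luciferase reporter of PERK-eIF2a-CHOP signalling | Quantity: 500 CHO-CHOP cells per well | Buffer or medium: F12 plus 10% serum | Compound dosing: 10 µM single point, 0.5% DMSO | Schedule: 6 h compound treatment, 37 °C | Signal: Luciferase luminescence | Control set: Tunicamycin high control, DMSO low control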
TLR9-MyD88 block = inhibitors of TLR9-MyD88 association in cells, primary screen, cell-based, CHO, BLA complementation, fluorescence. Toll-like receptor 9 (Homo sapiens) + Myeloid differentiation primary response protein …. CCF4 FRET ratio. inhibition, % at 4.98 µM. 340,000 tested, 0.21% active. AID 504734, 2011;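 active = inhibition above the mean over all tested compounds plus 3 SD, cut at about 21% in these data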;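 note: 0% = DMSO only wells and 100% = clavulanate BLA inhibitor control wells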
CHOP inh = inhibitors of CHOP promoter induction, primary screen, cell-based, unfolded protein response, luciferase reporter; CHO-K1 CHOP-promoter luciferase, tunicamycin-induced, 15-18 h; inhibition, % at 10 µM; 220,000 tested, 3.8% active;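 active = compounds that reduced the stress-induced luciferase reporter signal by more than about 70% of percent inhibition, limit read from the data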;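 note: 0% = tunicamycin plus vehicle and 100% = wells without tunicamycin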
NOD2-RIPK2 inh = NOD2-RIPK2 binding disruptors in cells, primary screen, fluorescence, CHO cells, BLA complementation. Receptor-interacting serine/threonine-protein kinase 2 (Homo sapiens), O43353. 360,000 tested, 0.38% active. inhibition, % at 4.98 µM. CCF4 ratio; in the data active = inhibition above about 21%;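 note: 0% = vehicle only and 100% = reference blocker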
Target sequence (O43353 whole entry, looked up): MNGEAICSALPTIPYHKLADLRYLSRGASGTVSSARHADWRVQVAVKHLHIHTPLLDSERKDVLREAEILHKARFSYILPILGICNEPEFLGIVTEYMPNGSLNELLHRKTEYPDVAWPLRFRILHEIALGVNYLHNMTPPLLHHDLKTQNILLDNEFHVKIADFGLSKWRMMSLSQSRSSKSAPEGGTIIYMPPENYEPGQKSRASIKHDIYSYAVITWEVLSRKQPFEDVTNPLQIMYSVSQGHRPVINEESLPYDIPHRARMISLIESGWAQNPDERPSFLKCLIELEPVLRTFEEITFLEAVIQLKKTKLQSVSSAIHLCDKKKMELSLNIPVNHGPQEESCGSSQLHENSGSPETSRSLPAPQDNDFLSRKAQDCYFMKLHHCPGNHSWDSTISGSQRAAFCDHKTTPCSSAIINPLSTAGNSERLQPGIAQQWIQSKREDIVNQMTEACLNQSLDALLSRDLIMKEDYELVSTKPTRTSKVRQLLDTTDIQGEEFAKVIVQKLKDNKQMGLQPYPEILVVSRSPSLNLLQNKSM
UPR XBP1 act = activators of adaptive XBP1 UPR arm, primary screen, cell-based, CHO-XBP1 luciferase reporter, luminescence, uHTS | IRE1-XBP1 UPR activation; percent of tunicamycin response, DMSO as zero | activation, % at 20 µM | 330,000 tested, 0.33% active | AID 463104, 2010;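 active = versus positive control, 20 µM dose yields 30% or more activation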;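 note: 100% = tunicamycin at 10 µg/mL and 0% = DMSO only wells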
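Signal: luciferase luminescence; Assay system: CHO-XBP1 luciferase reporter cells; Amount: one thousand reporter cells per well; Dosing: 20 µM single concentration, DMSO 1%; Benchmarks: high control tunicamycin 10 µg/mL final, low control DMSO vehicle only; Schedule: 6 h compound exposure at 37 °C, 5% CO2; Evaluation: percent activation relative to tunicamycin reference.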
TLR4 MyD88 comp = inhibitors of TLR4-MyD88 association in cells, primary screen, cell-based, HeLa CL3-4, BLA complementation, FRET ratio. Toll-like receptor 4 (Homo sapiens) + Myeloid differentiation primary response protein …. HeLa CL3-4 TLR4/MyD88 BLA complementation. inhibition, % at 8.4 µM. 200,000 tested, 0.18% active; in the data active = inhibition above about 25%;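 note: 0% = vehicle and 100% = reference inhibitor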
CHOP confirm = retest of CHOP induction inhibitors, confirmation, cell-based; AID 504437, 2011; inhibition, % at 10 µM; 2,100 tested, 45% active; shares compounds with CHOP inh; CHO-CHOP promoter luciferase reporter, tunicamycin-induced, luminescence;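 active = mean of three repeat readings of reporter signal inhibition above a set limit, cut at about 70% in these data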;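 note: 0% = tunicamycin plus vehicle and 100% = wells lacking tunicamycin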
* = called active by the depositor; . = no result given. Shown is part of a subset that was picked to be rich in hits.

SMILES	UPR CHOP act	TLR9-MyD88 block	CHOP inh	NOD2-RIPK2 inh	UPR XBP1 act	TLR4 MyD88 comp	CHOP confirm
CC(=O)N/N=C/c1c(C)[nH]n(-c2ccccc2)c1=O	-1	-1	56	-8	-1	2	.
Cc1cc(C)n(-c2nc(Nc3ccccc3C)nc(-n3nc(C)cc3C)n2)n1	5	.	99*	.	-3	-16	36
O=C(C[n+]1ccccc1)Nc1nc2ccccc2s1	1	-3	-24	-7	2	1	.
CCOc1ccc(N(CC(=O)Nc2cccc(Cl)c2)S(=O)(=O)c2c(C)noc2C)cc1	0	4	107*	-14	-6	-1	81*
COc1ccc(OC)c(S(=O)(=O)NCCc2ccccc2)c1	2	-3	27	-3	-1	6	.
CC(C)CC(OC(=O)c1ccc(Cl)nc1)C(=O)NC1CCCC1 (centres undefined)	1	-8	.	3	-5	.	.
NC(=S)n1[nH]c(-c2ccc([N+](=O)[O-])cc2)c(N=Nc2cccc([N+](=O)[O-])c2)c1=O	.	-1	102*	-14	.	-10	98*
COC/C=C/C1=CC2=CC(=O)C(C)(OC(=O)C3CCCC3)C(=O)C2=CO1 (centres undefined)	2	9	99*	-1	1	.	9
Fc1cccc(Cl)c1CNCc1cccnc1	0	-5	.	-7	-3	.	.
Cc1ccc(Nc2nc(N)c([N+](=O)[O-])c(N3CCCC(C)C3)n2)cc1C (centres undefined)	1	-6	101*	-3	3	-18	64
N#Cc1nccnc1S(=O)(=O)c1cccs1	-9	.	107*	.	-9	.	105*
CCCCCCSc1nsc(NC(=O)CCC)n1	4	-8	106*	3	2	-8	103*
O=C1c2cccc3cccc(c23)C(=O)N1c1nccs1	0	6	24	-16	2	1	.
Cc1ccccc1C(=O)c1cccn1CC(=O)NCc1cccc(Cl)c1	3	2	.	15	4	.	.
O=C(Nc1cccc(-c2nc3ncccc3o2)c1)c1sc2ccccc2c1Cl	0	3	104*	-9	1	4	103*
COC(=O)C1=NN(c2ccc(C)cc2)C2C(=O)N(c3ccccc3OC)C(=O)C12 (centres undefined)	1	-4	6	-11	-4	.	.
Cc1cc(/C=N/n2cnnc2)c(C)n1-c1ccc(OCc2ccccc2F)cc1	4	-14	111*	-4	0	-12	103*
CC(C)OC(=O)c1cccc(-c2ccc(C=O)o2)c1	8	7	36	0	0	-3	.
O=C(NCc1ccccc1)C1CCN(S(=O)(=O)c2ccc(Cl)cc2)CC1	0	-22	-7	-2	-1	-23	.
Cc1ccc2nc(-c3ccc(SCC(=O)Nc4nnc(C)s4)nc3)[nH]c2c1	7	1	105*	-4	0	-17	22
O=C(CSc1nnc(SCc2cccc3ccccc23)s1)N/N=C/c1c[nH]c2ccccc12	0	-2	105*	-6	3	-4	34
Cc1cc(C)cc(Cn2cc(CN3CC(N4CCSCC4)CS3(=O)=O)nn2)c1 (centres undefined)	.	.	.	-11	.	.	.
Cc1ccc(/C(N)=N/OC(=O)C(C)c2ccc([N+](=O)[O-])cc2)cc1 (centres undefined)	-1	-6	.	-10	-2	.	.
Cc1cccc(NC(=O)NCc2ccc3c(c2)cc(C)n3C)c1	2	11	106*	5	-1	5	27
COC(=O)c1ccccc1NC1=C/C(=N\S(=O)(=O)c2cccs2)c2ccccc2C1=O	2	-19	107*	-9	-3	-12	109*
SMILES	UPR CHOP act	TLR9-MyD88 block	CHOP inh	NOD2-RIPK2 inh	UPR XBP1 act	TLR4 MyD88 comp	CHOP confirm
O=C(Oc1oc(-c2ccco2)nc1C=Nc1ccccc1)c1ccoc1	2	-5	109*	-8	2	4	-5
O=C(Nc1ccc(S(=O)(=O)N2CCOCC2)cc1)c1ccco1	1	-9	67	10	-1	-13	.
CCOC(=O)C1CC2CC(C1)CN(C(=O)C1CCCCC1)C2 (centres undefined)	-1	3	12	-5	1	-20	.
Cc1ccc(S(=O)(=O)c2cnc(-c3ccccc3)nc2N2CCCCC2)cc1	2	2	-6	-5	-3	8	.
COc1ccccc1OCC(=O)OC/C(O)=C(\C#N)c1nc2ccccc2[nH]1	4	-9	-26	-16	-2	1	.
Nc1nc(-c2ccccc2)c(N=Nc2ccccc2Cl)s1	-2	13	97*	7	0	-9	80*
Cc1cc(NC(=O)CSc2nnc(-c3c[nH]c4ccccc34)n2C)no1	2	-2	7	-1	-1	-12	.
O=C1N(c2ccccc2)C[C@@H]2C[C@@H](c3cccs3)N3CCC[C@@]123	0	8	98*	8	-4	-4	91*
CCOc1ccc(S(=O)(=O)Nc2ccc(F)cc2)c(C)c1C	0	-2	106*	7	0	-10	59
COc1cccc(C(=O)O/N=C(\N)CS(=O)(=O)c2ccccc2)c1	1	-18	.	-10	-1	.	.
O=C(N/N=C/c1cccc2ccccc12)c1n[nH]c2c1CCCC2	2	0	101*	-4	4	13	9
O=C(NCc1ccc(OC(F)(F)F)cc1)c1cccc2c1C(=O)c1ccc(N3CCC(Cc4ccccc4)CC3)cc1S2(=O)=O	0	6	.	5	-3	.	.
Cc1cc(N/N=C/c2ccc(O)c(C)c2O)nc(-c2ccccc2O)n1	.	-1	107*	12	.	-11	28
O=c1cc(-c2ccc(O)c(-c3c(O)cc(O)c4c(=O)cc(-c5ccc(O)cc5)oc34)c2)oc2cc(O)cc(O)c12	0	-2	17	5	0	-6	.
c1ccc2c(c1)ncn2-c1ccc(-c2ccnc(-c3ccncc3)n2)cc1	-1	-8	99*	-3	1	-5	6
COc1ccc(-c2nc(CSCC(=O)N3CCc4ccccc4C3)c(C)o2)cc1OC	1	1	44	-7	-1	8	.
Clc1ccc(CNCC2CCCO2)cc1 (centres undefined)	-1	-1	.	-3	-4	.	.
CC(=O)OCCCNc1cc(Sc2ccc(Cl)cc2)c2nonc2c1[N+](=O)[O-]	.	6	109*	-5	.	2	114*

Screens deposited in PubChem BioAssay by several laboratories.
